Shown are actives, neighbours in structure and some others; about 2.2% of the full set was active somewhere.
NR2E3 ag-1: agonists of human nuclear receptor NR2E3; GST-NR2E3/biotin-RetCOR TR-FRET, 1536-well; inhibition of corepressor binding, % at 4.78 µM; 320,000 tested, 0.12% active;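 active means percent inhibition above the cutoff of mean plus 3 SD of all tested compounds, set per screening campaign, cut at about 20% in these data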;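 further: 0% = DMSO wells and 100% = biotin wells as full block of FRET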
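System: GST-tagged NR2E3 plus biotinylated RetCOR corepressor; Buffer or medium: pH 7.5 Tris-based buffer; Probe or stimulus: RetCOR corepressor, biotinylated, 7 nM; Doses: compound at 4.8 µM, single dose; Schedule: 5 h incubation at 4 °C; Technique: time-resolved FRET; Evaluation: percent inhibition of TR-FRET ratio; Replication: one well per compound, singlicate testing.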
SMARCA2 act: SMARCA2 function activation, primary screen. MG213 cells, MMTV-luciferase reporter, dexamethasone, overnight. activation, % at 9.1 µM. 370,000 tested, 1% active; in the data active means activation above about 7.8%;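 further: 0% = vehicle wells and 100% = reference activator wells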
COUP-TFII inh: NR2F2 (human) inhibition, primary screen; P24468; HEK293T NGFI-A luciferase reporter, luminescence; inhibition, % at 8.6 µM; 370,000 tested, 0.7% active;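 active means inhibition above a per-plate cutoff, mean inhibition of test wells between control levels plus 3 SD, cut at about 38% in these data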;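 further: cells cotransfected with COUP-TFII expression vector driving the NGFI-A reporter; 0% = median of COUP-TF2 test wells and 100% = reporter-only cells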
Target sequence (P24468 whole entry, looked up): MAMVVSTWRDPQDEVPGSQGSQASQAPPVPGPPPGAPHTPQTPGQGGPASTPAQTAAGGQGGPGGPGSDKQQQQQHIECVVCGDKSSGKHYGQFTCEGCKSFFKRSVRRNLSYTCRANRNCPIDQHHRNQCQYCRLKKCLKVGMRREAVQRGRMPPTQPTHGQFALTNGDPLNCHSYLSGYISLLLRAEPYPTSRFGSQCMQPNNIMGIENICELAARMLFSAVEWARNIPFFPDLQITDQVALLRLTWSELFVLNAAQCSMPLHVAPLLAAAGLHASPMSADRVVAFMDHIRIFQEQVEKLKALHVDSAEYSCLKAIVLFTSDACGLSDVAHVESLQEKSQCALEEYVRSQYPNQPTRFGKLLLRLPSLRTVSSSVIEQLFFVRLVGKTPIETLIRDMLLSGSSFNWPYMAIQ
NR2E3 ag-2: agonists of human NR2E3 nuclear receptor; Q9Y5X4; CHO-S Gal4-NCOR/VP16-NR2E3 two-hybrid, luciferase; inhibition of corepressor binding, % at 3.98 µM; 360,000 tested, 0.35% active; AID 602229;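 active means inhibition above the mean of all tested compounds plus 3 SD, cut at about 70% in these data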;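 further: 0% = DMSO with NR2E3 transfected cells and 100% = cells lacking NR2E3 construct; higher means lower luciferase signal from less NR2E3 corepressor binding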
GalR3 antag: blocks the human galanin receptor 3; AID 651719; inhibition, % at 3 µM; HEK293 GalR3-CNG cAMP membrane potential fluorescence; galR3 body fused to GalR1 C-terminus; 360,000 tested, 0.44% active; O60755;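 active means inhibition above the screen-wide average plus 3 SD, cut at about 13% in these data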;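 further: forskolin and galanin both at EC90 stimulate the cells; cAMP rise reported by CNG channel membrane potential dye signal; 0% = forskolin plus galanin with DMSO and 100% = forskolin alone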
Target sequence (O60755 1-299 limits assumed): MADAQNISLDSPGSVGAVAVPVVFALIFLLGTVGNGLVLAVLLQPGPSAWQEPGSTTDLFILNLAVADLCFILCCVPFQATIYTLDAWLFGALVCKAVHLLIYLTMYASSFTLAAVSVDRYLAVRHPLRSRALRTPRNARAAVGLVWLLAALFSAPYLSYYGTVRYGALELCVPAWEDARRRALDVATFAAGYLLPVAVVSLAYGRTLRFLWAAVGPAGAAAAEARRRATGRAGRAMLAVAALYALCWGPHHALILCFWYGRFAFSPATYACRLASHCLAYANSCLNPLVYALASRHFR
SMARCA2 act conf: SMARCA2 activation, confirmation screen; shares compounds with SMARCA2 act; MG213 cells, MMTV-luciferase with dexamethasone, luminescence, overnight; MG213 cells expressing E1A, Rb sequestered; DMSO wells 0%, reference activator 100%; activation, % at 9.1 µM; 3,500 tested, 30% active; AID 652260;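 active means activation above its plate's cutoff, the mean activation of tested wells plus 3 SD, cut at about 7.9% in these data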
GAL4-VP16 Luc: counter-screen for SMARCA2 activators: GAL4-VP16 luciferase reporter activation; shares compounds with SMARCA2 act; HEK293 GAL4-VP16 pG5luc reporter, luciferase luminescence; scaled: DMSO wells 0%, SAHA wells 100%; activation, % at 9.1 µM; 3,500 tested, 41% active; AID 686939;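 active means activation above the solvent-only control well mean plus 3 SD, averaged across control plates, cut at about 5.2% in these data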
The depositor's hits bear a star; / = not tested or not shown.

SMILES | NR2E3 ag-1 | SMARCA2 act | COUP-TFII inh | NR2E3 ag-2 | GalR3 antag | SMARCA2 act conf | GAL4-VP16 Luc
COc1ccc(NC(=S)Nc2cc(C)cc(C)n2)cc1OC | 2 | 2 | 3 | -7 | 3 | / | /
O=C(/C=C/Nc1ccc(F)c(F)c1)c1cccs1 | 3 | 4 | -39 | -153 | -1 | / | /
Cc1nc2ccc(S(=O)(=O)NCC(=O)NCc3ccccc3C)cc2s1 | / | -1 | -15 | / | / | / | /
Cc1cc(C)cc(C(=O)NCC(=O)OCC(=O)N2CCCC2)c1 | / | 8.5* | 0 | -22 | -5 | 0 | 1
OCC1OC(n2ccc3c(SCc4ccccc4)ncnc32)C(O)C1O (stereo not drawn) | / | 9.4* | -65 | -105 | -1 | 8 | 9.6*
COC(=O)[C@]12C[C@H](CC(=O)NCCc3ccccc3OC)C(=O)N(CCc3ccc(OC)c(OC)c3)C1=C[C@H](C1CCCC1)O[C@@H]2C | / | -3 | -4 | / | / | / | /
CC(C)OCC(O)CN1CCN(CCN2C(=O)c3cccc4cccc(c34)C2=O)CC1 (stereo not drawn) | 1 | 3 | -18 | -11 | -8 | / | /
Nc1ncn(C2O[C@H](CO)[C@@H](O)[C@H]2O)c(=O)n1 (stereo partly drawn) | 0 | / | / | / | / | / | /
NC(=S)c1ncc(C(F)(F)F)cc1Cl | 5 | 8.6* | 12 | -25 | -2 | -3 | 1
COc1ccc(N2CC(C(=O)Nc3cc(C)on3)CC2=O)cc1 (stereo not drawn) | -3 | 8.0* | -9 | -16 | -7 | 0 | 0
COC(=O)[C@H]1C[C@@]2(C)c3ccccc3N(S(=O)(=O)c3ccccc3)[C@H]2N1C(=O)CNC1CCCCC1 | / | -2 | -11 | / | / | / | /
c1ccc(N=Nc2ccc3cccccc2-3)cc1 | 0 | 9.6* | -26 | -12 | 2 | 14* | 13*
Cc1cc(Cl)c(S(=O)(=O)N2CCCCCC2)cc1OCC(=O)NC1CCCCC1 | 2 | -7 | -6 | 25 | 6 | / | /
Nc1cccn2c(-c3ccc(Cl)cc3)cnc12 | 3 | 9.3* | -30 | -127 | -6 | 15* | 20*
COc1cc(/C=N/NC(N)=O)cc(Br)c1OCc1ccccc1C | 1 | 1 | -18 | -25 | 3 | / | /
Cc1nc(SCC(=O)c2cccs2)c2oc3ccccc3c2n1 | 3 | 8.5* | -40 | -101 | -2 | 3 | 11*
CCC(=O)Nc1ccc(NC(=O)Cc2ccccc2)cn1 | 0 | 8.7* | -24 | -33 | -4 | 0 | 0
O=C(CN(c1cccc([N+](=O)[O-])c1)S(=O)(=O)c1ccccc1)N(Cc1ccccc1)Cc1ccccc1 | 2 | 9.9* | 9 | -9 | -2 | -3 | -1
C[C@H]1COc2cccc(N3CCCC3)c2S(=O)(=O)N1C | / | 4 | 5 | / | / | / | /
COCCOC(=O)N(C)C[C@@H]1OCCCC[C@H](C)Oc2ccc(NC(=O)Nc3ccccc3)cc2C(=O)N([C@@H](C)CO)C[C@H]1C | / | / | -4 | / | / | / | /
COCCN1C(=O)C(=O)/C(=C(/O)c2ccc(C)cc2)C1c1ccccn1 (stereo not drawn) | -3 | 3 | 16 | 7 | -3 | / | /
Cn1ccnc1SCC(=O)N1CCc2ccccc21 | -1 | 8.2* | -29 | -57 | -1 | 11* | 8.7*
Cc1cccc(OCCn2nc(C(=O)O)c3ccccc3c2=O)c1 | 1 | 0 | 14 | -11 | 5 | / | /
CC1=C(C)C(=O)C(CCCCC#CCCCC#CCO)=C(C)C1=O | 0 | / | / | -9 | / | / | /
COC(=O)[C@]12C[C@H](CC(=O)N3CCCC3)C(=O)N(Cc3cccc4ccccc34)C1=C[C@H](COCc1ccccc1)O[C@@H]2C | / | -4 | 7 | / | / | / | /
SMILES | NR2E3 ag-1 | SMARCA2 act | COUP-TFII inh | NR2E3 ag-2 | GalR3 antag | SMARCA2 act conf | GAL4-VP16 Luc
O=C(NCCc1ccc(F)cc1)Nc1ccc([N+](=O)[O-])cc1 | / | -2 | -4 | -38 | 0 | / | /
Cc1oc2cc3oc(=O)c(CCC(=O)NC4CC4)c(C)c3cc2c1C | 0 | -1 | -18 | 22 | -3 | / | /
C#CCCCN([C@@H](CC(C)C)C(=O)OC)S(=O)(=O)c1ccc(F)cc1Br | / | 0 | 4 | / | / | / | /
C=CCn1c(=O)c(C(=O)Nc2ccccc2S(N)(=O)=O)c(O)c2ccccc21 | 7 | 11* | -46 | -197 | 2 | 16* | 4
CSc1ccc(CN(C)C(=O)c2cccc(S(=O)(=O)NCc3ccccc3)c2)cc1 | -4 | -3 | 6 | 19 | -3 | / | /
CCC[C@H]1[C@@H](OC(=O)NCc2ccc(OC)cc2)CC[C@@]23CCCN2C(=O)CCC[C@@H]13 | / | / | -11 | / | / | / | /
O=C(Nc1ccc(Cl)cc1)OC1CCC12CCC(c1ccccc1)CC2 (stereo not drawn) | / | -2 | 4 | / | / | / | /
CC(C)(C)Cc1c(-c2ccco2)nc2ccc(Cl)cn12 | / | 13* | -18 | -7 | -4 | 1 | 1
Cc1ccc(N/C(N)=N/c2nc3c(c(=O)[nH]2)CCCC3)c(C)c1 | 1 | -1 | 7 | 1 | 0 | / | /
Nc1nc(SCc2ccccc2)c2ncn(C3OC(CO)C(O)C3O)c2n1 (stereo not drawn) | / | 2 | -13 | -56 | -5 | / | /
Cc1ccc(/C=N/NC(=O)c2ccco2)cc1 | -1 | 8.8* | -19 | -110 | 1 | 6 | 11*
CC(=O)CCc1c(C)c2cccc(C)c2[nH]c1=O | 5 | 3 | -2 | 10 | 1 | / | /
CSc1nc(C)cc(SCC(=O)Nc2ccc(Cl)cc2Cl)n1 | -2 | 8.0* | 0 | -13 | -6 | 0 | 0
CCNC(=S)NNC(=O)CSc1nc2ccccc2c(=O)n1-c1ccc(Cl)cc1 | / | -5 | 6 | / | / | / | /
CCCc1cc(=O)c2ccc(OC/C(C)=N/O)cc2o1 | -1 | 8.5* | -6 | -8 | -3 | 3 | 2
Oc1ccc(Nc2nc(N3CCCC3)c3ccccc3n2)cc1 | 0 | 10* | 9 | 4 | -8 | 27* | -1
Cc1cc(C)nc(/N=C(\N)Nc2ccc(S(=O)(=O)O)cc2)n1 | / | 1 | 8 | -7 | -4 | / | /
Cc1cc(C)nc(Nc2nc(=O)c3ccccc3s2)n1 | 0 | 8.8* | -5 | 25 | -4 | 4 | 14*
COc1ccc(N=c2oc3ccc(OC)cc3cc2-c2nc3ccccc3[nH]2)cc1 | 2 | 14* | -53 | -111 | -2 | 3 | 9.9*
COc1ccc(OC)c(/C=C2\SC(N3CCCCC3)=NC2=O)c1 | -1 | 8.0* | -3 | -15 | -12 | 3 | 4
O=S(=O)(Nc1cccc(-c2cn3cccnc3n2)c1)c1ccccc1 | -2 | -5 | -16 | -21 | -9 | / | /
CCCCN(C(=O)C(C)Oc1ccc(Cl)cc1)c1c(N)n(CCCC)c(=O)[nH]c1=O (stereo not drawn) | -4 | 8.2* | -4 | -12 | 1 | -1 | -2
